Key:
Type in all cases: functional
[1] = test system: PC-3; test: Growth inhibition of human PC3 cells after 48 hrs by Sulforhodamine B assay; conditions: PC-3, 48 h
In short: (§1)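 Cells were preincubated 24 h at 37 °C, 5% CO2, and a time-zero plate was TCA-fixed. Five concentrations were made by serial dilution from a DMSO stock (400-fold the top concentration) and incubated 48 h. Adherent cells were fixed with 10% final TCA and suspension cells with 16%. Plates were stained with 0.4% SRB and read at 515 nm. GI50 is the concentration giving 50% reduction in net protein increase versus control.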

[2] = test system: TK-10; test: Growth inhibition of human TK10 cells after 48 hrs by Sulforhodamine B assay; conditions: TK-10, 48 h
In short: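 Five-concentration stage in the […]-cell-line panel, using 10-fold or ½-log serial dilutions made from a DMSO stock (400-fold). Cells were preincubated 24 h at 37 °C, then drug-exposed 48 h. A time-zero plate was fixed with TCA at dosing, adherent cells were fixed with cold TCA (10% final), and protein was stained with SRB, absorbance 515 nm. GI50 was where [(Ti−Tz)/(C−Tz)]×100 = 50, from the percent growth vs log concentration plot, expressed as log10 GI50.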

[3] = test system: CAKI-1; test: Growth inhibition of human CAKI-1 cells after 48 hrs by Sulforhodamine B assay; conditions: CAKI-1, 48 h
In short: (§2)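 Five-concentration SRB assay using 10-fold or ½-log serial dilutions from a DMSO stock. Exposure is 48 h at 37 °C in 5% CO2 after 24 h preincubation. TCA fixation is followed by SRB staining and a reading at 515 nm. Percentage growth is computed from time-zero, control and treated absorbances. GI50 is the concentration where [(Ti−Tz)/(C−Tz)]×100 = 50, read from the plot against log concentration.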

[4] = test system: OVCAR-3; test: Growth inhibition of human OVCAR3 cells after 48 hrs by Sulforhodamine B assay; conditions: OVCAR-3, 48 h; in short: as §1
[5] = test system: IGROV-1; test: Growth inhibition of human IGROV1 cells after 48 hrs by Sulforhodamine B assay; conditions: IGROV-1, 48 h; in short: as §2
[6] = test system: SW-620; test: Growth inhibition of human SW620 cells after 48 hrs by Sulforhodamine B assay; conditions: SW-620, 48 h; in short: as §1
[7] = test system: HT-29; test: Growth inhibition of human HT-29 cells after 48 hrs by Sulforhodamine B assay; conditions: HT-29, 48 h; in short: as §2
[8] = test system: KM12; test: Growth inhibition of human KM12 cells after 48 hrs by Sulforhodamine B assay; conditions: KM12, 48 h; in short: as §2
[9] = test system: COLO 205; test: Growth inhibition of human COLO205 cells after 48 hrs by Sulforhodamine B assay; conditions: COLO 205, 48 h; in short: as §2
[10] = test system: HOP-62; test: Growth inhibition of human HOP62 cells after 48 hrs by Sulforhodamine B assay; conditions: HOP-62, 48 h; in short: as §2
[11] = test system: A549; test: Growth inhibition of human A549/ATCC cells after 48 hrs by Sulforhodamine B assay; conditions: A549, 48 h; in short: as §2
[12] = test system: RPMI-8226; test: Growth inhibition of human RPMI8226 cells after 48 hrs by Sulforhodamine B assay; conditions: RPMI-8226, 48 h; in short: as §1
[13] = test system: MOLT-4; test: Growth inhibition of human MOLT4 cells after 48 hrs by Sulforhodamine B assay; conditions: MOLT-4, 48 h; in short: as §1
[14] = test system: HL-60(TB); test: Growth inhibition of human HL-60(TB) cells after 48 hrs by Sulforhodamine B assay; conditions: HL-60, 48 h
In short: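 Suspension cells pre-incubated 24 h at 37 °C, 5% CO2 before drug addition, with a time-zero plate fixed then. DMSO stocks diluted in medium with gentamicin to five concentrations (10-fold or ½-log steps); 48 h exposure. Settled cells fixed with TCA (final 16%), stained with SRB, dye dissolved in 10 mM Tris base, read at 515 nm. GI50 solved from [(Ti−Tz)/(C−Tz)]×100 = 50.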

[15] = test system: CCRF-CEM; test: Growth inhibition of human CCRF-CEM cells after 48 hrs by Sulforhodamine B assay; in short: as §2
[16] = test system: M14; test: Growth inhibition of human M14 cells at 10^-5 M after 48 hrs by Sulforhodamine B assay relative to control; conditions: M14, 48 h, read-out: GI
In short: (§3)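 Single-dose screen at 10⁻⁵ M. Cells are preincubated 24 h at 37 °C in 5% CO2, then exposed to the compound, diluted from a DMSO stock into medium with gentamicin, for 48 h. Adherent cells are fixed with cold TCA (final 10%) and suspension cells with TCA (final 16%). Cells are stained with 0.4% SRB in 1% acetic acid and bound dye is read at 515 nm. Percent growth inhibition is taken against control wells and time-zero plates.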

[17] = test system: SF-295; test: Growth inhibition of human SF295 cells at 10^-5 M after 48 hrs by Sulforhodamine B assay relative to control; conditions: SF-295, 48 h, read-out: GI
In short: (§4)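 Single-dose primary screen at 10⁻⁵ M across 49 lines. Cells were plated 24 h beforehand, with a TCA-fixed time-zero plate, then exposed 48 h at 37 °C, 5% CO2. Cells were fixed with cold TCA, stained with SRB and read at 515 nm. Percent growth was calculated against time-zero and untreated-control absorbances.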

[18] = test system: HT-29; test: Growth inhibition of human HT-29 cells at 10^-5 M after 48 hrs by Sulforhodamine B assay relative to control; conditions: HT-29, 48 h, read-out: GI; in short: as §3
[19] = test system: KM12; test: Growth inhibition of human KM12 cells at 10^-5 M after 48 hrs by Sulforhodamine B assay relative to control; conditions: KM12, 48 h, read-out: GI; in short: as §3
[20] = test system: K562; test: Growth inhibition of human K562 cells at 10^-5 M after 48 hrs by Sulforhodamine B assay relative to control; conditions: K562, 48 h, read-out: GI; in short: as §3
[21] = test system: MDA-MB-468; test: Growth inhibition of human MDA-MB-468 cells at 10^-5 M after 48 hrs by Sulforhodamine B assay relative to control; conditions: MDA-MB-468, 48 h, read-out: GI; in short: as §4
[22] = test system: BT-549; test: Growth inhibition of human BT549 cells at 10^-5 M after 48 hrs by Sulforhodamine B assay relative to control; conditions: BT-549, 48 h, read-out: GI; in short: as §3
[23] = test system: DU-145; test: Growth inhibition of human DU145 cells at 10^-5 M after 48 hrs by Sulforhodamine B assay relative to control; conditions: DU-145, 48 h, read-out: GI; in short: as §3
[24] = test system: SN12C; test: Growth inhibition of human SN12C cells at 10^-5 M after 48 hrs by Sulforhodamine B assay relative to control; conditions: read-out: GI; in short: as §4
[25] = test system: OVCAR-3; test: Growth inhibition of human OVCAR3 cells at 10^-5 M after 48 hrs by Sulforhodamine B assay relative to control; conditions: OVCAR-3, 48 h, read-out: GI; in short: as §4
[26] = test system: OVCAR-4; test: Growth inhibition of human OVCAR4 cells at 10^-5 M after 48 hrs by Sulforhodamine B assay relative to control; conditions: OVCAR-4, 48 h, read-out: GI; in short: as §4
[27] = test system: IGROV-1; test: Growth inhibition of human IGROV1 cells at 10^-5 M after 48 hrs by Sulforhodamine B assay relative to control; conditions: IGROV-1, 48 h, read-out: GI; in short: as §3
[28] = test system: Malme-3M; test: Growth inhibition of human MALME-3M cells at 10^-5 M after 48 hrs by Sulforhodamine B assay relative to control; conditions: read-out: GI; in short: as §3

COc1ccc(N2CCN(c3nc(-c4ccccn4)nc4sc5c(c34)CCCCCC5)CC2)cc1
GI50 [1]: 3.31 µM | GI50 [2]: > 100 µM | GI50 [3]: 5.37 µM | GI50 [4]: 8.71 µM | GI50 [5]: 5.37 µM | GI50 [6]: 5.13 µM | GI50 [7]: 5.01 µM | GI50 [8]: 5.13 µM | GI50 [9]: 5.62 µM | GI50 [10]: 11.5 µM | GI50 [11]: 3.24 µM | GI50 [12]: 3.72 µM | GI50 [13]: 3.24 µM | GI50 [14]: 4.07 µM | GI50 [15]: 4.37 µM

c1ccc(N2CCN(c3nc(-c4ccncc4)nc4sc5c(c34)CCCCCC5)CC2)cc1
inhibition of growth at 10 µM [16]: -8.43% | inhibition of growth at 10 µM [17]: 6.51% | inhibition of growth at 10 µM [18]: 12.8% | inhibition of growth at 10 µM [19]: 4.95% | inhibition of growth at 10 µM [20]: 7.55% | inhibition of growth at 10 µM [21]: 3.79% | inhibition of growth at 10 µM [22]: -14.1% | inhibition of growth at 10 µM [23]: -4.95% | inhibition of growth at 10 µM [24]: -12.2% | inhibition of growth at 10 µM [25]: 7.59% | inhibition of growth at 10 µM [26]: 0.34% | inhibition of growth at 10 µM [27]: 0.86% | inhibition of growth at 10 µM [28]: -6.19%

c1ccc(N2CCN(c3nc(-c4ccccn4)nc4sc5c(c34)CCCCCC5)CC2)cc1
inhibition of growth at 10 µM [16]: 27.1% | inhibition of growth at 10 µM [17]: 54.8% | inhibition of growth at 10 µM [18]: 42% | inhibition of growth at 10 µM [19]: 55% | inhibition of growth at 10 µM [20]: 79.2% | inhibition of growth at 10 µM [21]: 30.1% | inhibition of growth at 10 µM [22]: 2.77% | inhibition of growth at 10 µM [23]: 21.1% | inhibition of growth at 10 µM [24]: 28.9% | inhibition of growth at 10 µM [25]: 27% | inhibition of growth at 10 µM [26]: 44% | inhibition of growth at 10 µM [27]: 62.9% | inhibition of growth at 10 µM [28]: 7.96%

CN1CCN(c2nc(-c3ccncc3)nc3sc4c(c23)CCCCCC4)CC1
GI50 [1]: 4.68 µM | GI50 [2]: 6.76 µM | GI50 [3]: 3.47 µM | GI50 [4]: 13.5 µM | GI50 [5]: 8.13 µM | GI50 [6]: 12 µM | GI50 [7]: 4.79 µM | GI50 [8]: 13.5 µM | GI50 [9]: 4.9 µM | GI50 [10]: 6.46 µM | GI50 [11]: 11.5 µM | GI50 [12]: 8.32 µM | GI50 [13]: 3.8 µM | GI50 [14]: 12.6 µM | GI50 [15]: 8.13 µM

c1cc(-c2nc(N3CCOCC3)c3c4c(sc3n2)CCCCCC4)ccn1
inhibition of growth at 10 µM [16]: -15.4% | inhibition of growth at 10 µM [17]: 19.5% | inhibition of growth at 10 µM [18]: 17.6% | inhibition of growth at 10 µM [19]: 19.6% | inhibition of growth at 10 µM [20]: 29.3% | inhibition of growth at 10 µM [21]: 11.8% | inhibition of growth at 10 µM [22]: -20.4% | inhibition of growth at 10 µM [23]: 1.4% | inhibition of growth at 10 µM [24]: 19.3% | inhibition of growth at 10 µM [25]: 15.4% | inhibition of growth at 10 µM [26]: 22.7% | inhibition of growth at 10 µM [27]: 1.53% | inhibition of growth at 10 µM [28]: -1.71%

NNc1nc(-c2ccncc2)nc2sc3c(c12)CCCCCC3
inhibition of growth at 10 µM [16]: -11.9% | inhibition of growth at 10 µM [17]: 6.22% | inhibition of growth at 10 µM [18]: 13.2% | inhibition of growth at 10 µM [19]: -0.57% | inhibition of growth at 10 µM [20]: 24.7% | inhibition of growth at 10 µM [21]: 20.1% | inhibition of growth at 10 µM [22]: 1.1% | inhibition of growth at 10 µM [23]: -30.4% | inhibition of growth at 10 µM [24]: 4.3% | inhibition of growth at 10 µM [25]: -0.84% | inhibition of growth at 10 µM [26]: 18.7% | inhibition of growth at 10 µM [27]: -16.5% | inhibition of growth at 10 µM [28]: 2.19%
